The source made the active and inactive calls. The calls are words filed in the database; no cut-off is given here.
Tests used:
[1] = test system: MOLM-13; experiment: Antiproliferative activity against human MOLM13 cells harboring FLT3 ITD mutant assessed as incorporation of [3H]thymidine into DNA after 72 hrs by beta-plate counting analysis; format: functional, cell-based
[2] = Oral bioavailability in rat; format: ADME, organism-based; conditions: in vivo
Method in brief: (§1)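 Intravenous and oral (gavage, solution) PK in rat, dog and cynomolgus monkey. The rat vehicle for both routes was water/acetate/tween at pH 4, 96/3/1 (v/v/v). Dog and monkey iv doses used 40% PG aqueous solution at pH 2, and their oral doses used 20% captisol aqueous solution.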

[3] = biological target: Receptor-type tyrosine-protein kinase FLT3 (Homo sapiens, UniProt P36888, D835H); experiment: Binding affinity to FLT3 D835H mutant (unknown origin)
[4] = test system: MOLM-13; experiment: Antitumor activity against human MOLM13 cells xenografted in po dosed CrTac:NCR-Foxn1nu (NCR) nude mouse assessed as tumor growth inhibition administered qd for 8 days; format: functional
Method in brief: (§2)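 Oral dosing once daily, day 5 to day 13, in NCR nude mice bearing established subcutaneous human MOLM13 AML xenografts, at 25, 50, 75 and 150 mg/kg against a vehicle group. Tumor growth inhibition read on day 14. AUC comes from terminal PK on plasma collected after the final dose.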

[5] = Elimination half-life in iv dosed cynomolgus monkey; format: ADME, organism-based, Macaca fascicularis; conditions: in vivo, read-out: beta t1/2 (converted); method in brief: as §1
[6] = AUC in po dosed CrTac:NCR-Foxn1nu (NCR) nude mouse xenografted with human MOLM13 cells administered qd for 8 days; format: ADME, organism-based, MOLM-13; conditions: in vivo; method in brief: as §2
[7] = biological target: Cyclin-dependent kinase 1/cyclin B1 (Homo sapiens, UniProt P06493); experiment: Inhibition of CDK1/cyclin B (unknown origin) using histone H1 as substrate after 60 mins by scintillation counting analysis in presence of [r-33P]ATP; format: protein-complex assay
Cyclin-dependent kinase 1/cyclin B1, sequence (P06493 whole entry): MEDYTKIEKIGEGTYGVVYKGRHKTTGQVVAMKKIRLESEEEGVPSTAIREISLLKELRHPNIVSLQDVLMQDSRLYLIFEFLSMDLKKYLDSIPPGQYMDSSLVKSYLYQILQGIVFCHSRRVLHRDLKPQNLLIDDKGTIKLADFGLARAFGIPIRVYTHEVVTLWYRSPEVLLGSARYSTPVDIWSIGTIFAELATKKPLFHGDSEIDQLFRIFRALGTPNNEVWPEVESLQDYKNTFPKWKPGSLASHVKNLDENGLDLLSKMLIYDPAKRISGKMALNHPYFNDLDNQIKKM
Cyclin-dependent kinase 1/cyclin B1, sequence (P14635 whole entry, further chain): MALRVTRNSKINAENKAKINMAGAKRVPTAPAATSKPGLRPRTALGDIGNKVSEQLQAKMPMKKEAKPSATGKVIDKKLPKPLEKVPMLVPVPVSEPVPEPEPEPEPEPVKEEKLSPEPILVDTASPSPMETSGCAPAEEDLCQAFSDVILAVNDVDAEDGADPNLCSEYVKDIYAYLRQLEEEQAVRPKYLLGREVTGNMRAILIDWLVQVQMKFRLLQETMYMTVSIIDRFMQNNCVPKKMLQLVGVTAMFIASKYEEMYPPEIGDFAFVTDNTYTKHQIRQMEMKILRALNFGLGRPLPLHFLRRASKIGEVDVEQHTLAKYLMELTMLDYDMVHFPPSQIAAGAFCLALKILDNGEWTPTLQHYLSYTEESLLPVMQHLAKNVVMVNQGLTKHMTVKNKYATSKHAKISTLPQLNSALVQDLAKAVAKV

[8] = Clearance in iv dosed rat; format: ADME, organism-based; conditions: in vivo; method in brief: as §1
[9] = biological target: Receptor-type tyrosine-protein kinase FLT3 (Homo sapiens, UniProt P36888, N841I); experiment: Binding affinity to FLT3 N841I mutant (unknown origin)
[10] = Elimination half-life in iv dosed dog; format: ADME, organism-based, Canis lupus familiaris; conditions: in vivo, read-out: beta t1/2 (converted); method in brief: as §1
[11] = test system: Tumour; experiment: Decrease in STAT5 phosphorylation at Tyr694 in tumor of CrTac:NCR-Foxn1nu (NCR) nude mouse xenografted with human MOLM13 cells at 50 to 150 mg/kg, po after 3 to 24 hrs; format: functional, organism-based; conditions: Neoplasm, MOLM-13
Method in brief: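 MOLM13 tumor-bearing mice received a single oral dose of 50, 75 or 150 mg/kg. Tumors were harvested at 3, 6 and 24 h, and lysates were assayed for pSTAT5 and pRb. Unbound plasma levels were measured at the same time points. Results are mean ± SEM, n = 3 per group and n = 6 for vehicle.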

[12] = biological target: Receptor-type tyrosine-protein kinase FLT3 (Homo sapiens, UniProt P36888, K663Q); experiment: Binding affinity to FLT3 K663Q mutant (unknown origin)
[13] = test system: MOLM-13; experiment: Induction of apoptosis in human MOLM13 cells harboring FLT3 ITD mutant at 1 uM after 48 hrs by Annexin V/Sytox Green staining based flow cytometry; format: functional
Method in brief: (§3)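 MOLM13, sorafenib-resistant MOLM13 and U937 cells were each exposed to compound at 1 μM for 48 h. Cells were then stained with Annexin V/Sytox Green and analysed by flow cytometry. Readout is apoptotic cells as a percentage of all cells analysed.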

[14] = Oral bioavailability in dog; format: ADME, organism-based, Canis lupus familiaris; conditions: in vivo; method in brief: as §1
[15] = Antiproliferative activity against Rb-negative human MDA-MB-436 cells assessed as incorporation of [3H]thymidine into DNA after 72 hrs by beta-plate counting analysis; format: functional
[16] = test system: U-937; experiment: Antiproliferative activity against human U937 cells assessed as incorporation of [3H]thymidine into DNA after 72 hrs by beta-plate counting analysis
[17] = test system: U-937; experiment: Induction of apoptosis in human U937 cells harboring wild type FLT3 at 1 uM after 48 hrs by Annexin V/Sytox Green staining based flow cytometry; format: functional; method in brief: as §3
[18] = test system: MOLM-13; experiment: Antitumor activity against human MOLM13 cells xenografted in CrTac:NCR-Foxn1nu (NCR) nude mouse assessed as tumor growth inhibition at 150 mg/kg, po administered qd for 8 days; format: functional; conditions: MOLM-13, 192 h, read-out: TGI; method in brief: as §2
[19] = Clearance in iv dosed dog; format: ADME, organism-based, Canis lupus familiaris; conditions: in vivo; method in brief: as §1
[20] = test system: MOLM-13; experiment: Antiproliferative activity against human MOLM13 cells harboring FLT3 ITD mutant assessed as incorporation of [3H]thymidine into DNA after […] by beta-plate counting analysis; format: functional, cell-based
[21] = Elimination half-life in iv dosed rat; format: ADME, organism-based; conditions: in vivo, read-out: beta t1/2 (converted); method in brief: as §1
[22] = biological target: Receptor-type tyrosine-protein kinase FLT3 (Homo sapiens, UniProt P36888, D835Y); experiment: Binding affinity to FLT3 D835Y mutant (unknown origin)
[23] = Volume of distribution at steady state in iv dosed cynomolgus monkey; format: ADME, organism-based, Macaca fascicularis; conditions: in vivo, read-out: Vdss; method in brief: as §1
[24] = test system: COLO 205; experiment: Antiproliferative activity against Rb-positive human COLO205 cells assessed as incorporation of [14C]thymidine into DNA after 72 hrs by beta-plate counting analysis
[25] = Clearance in iv dosed cynomolgus monkey; format: ADME, organism-based, Macaca fascicularis; conditions: in vivo; method in brief: as §1
[26] = test system: MOLM-13; experiment: cells; conditions: Homo sapiens
[27] = Volume of distribution at steady state in iv dosed rat; format: ADME, organism-based; conditions: in vivo, read-out: Vdss; method in brief: as §1
[28] = test system: MOLM-13; experiment: Induction of apoptosis in sorafenib-resistant human MOLM13 cells harboring FLT3 ITD+D835Y mutant at 1 uM after 48 hrs by Annexin V/Sytox Green staining based flow cytometry; format: functional; method in brief: as §3

Q: With `C[C@H]1CC[C@H](n2c3cnccc3c3cnc(Nc4ccc5c(n4)CCN(C(=O)CO)C5)nc32)CC1` as the compound, how does the IC50 [1] read?
A: Its IC50 is 19 nM.

Q: And the bioavailability [2]?
A: Its bioavailability is 75%.

Q: And the Kd [3]?
A: The Kd was 1 nM.

Q: What about the TGI [4] of the same compound?
A: The TGI was “Dose-dependent effect”.

Q: What about the ED50 ([4]; MOLM-13, po, 192 h) of the same compound?
A: The ED50 was 22 mg/kg.

Q: What about the half-life [5] of the same compound?
A: Its half-life is 6.6 h.

Q: And the AUC at 192 h [6]?
A: The AUC at 192 h was 28 µM·h.

Q: And the IC50 [7]?
A: The IC50 was 2220 nM.

Q: And the clearance [8]?
A: The clearance was 6.5 mL/min/kg.

Q: What about the Kd [9] of the same compound?
A: The Kd was 4 nM.

Q: What about the half-life [10] of the same compound?
A: The half-life was 4.1 h.

Q: What about the inhibition [11] of the same compound?
A: The inhibition was “Active”.

Q: What about the Kd [12] of the same compound?
A: The Kd was 4 nM.

Q: And the Activity [13]?
A: The Activity was 82.3%.

Q: And the bioavailability [14]?
A: Its bioavailability is 100%.

Q: And the IC50 [15]?
A: The IC50 was 3830 nM.

Q: And the IC50 [16]?
A: The IC50 was 52 nM.

Q: What about the Activity [17] of the same compound?
A: The Activity was 23.68%.

Q: What about the inhibition in vivo at 150 mg/kg [18] of the same compound?
A: The inhibition in vivo at 150 mg/kg was 100%.

Q: And the clearance [19]?
A: The clearance was 23.5 mL/min/kg.

Q: What about the IC50 [20] of the same compound?
A: The IC50 was 28 nM.

Q: What about the half-life [21] of the same compound?
A: Its half-life is 5.5 h.

Q: And the Kd [22]?
A: The Kd was 1 nM.

Q: And the Vd [23]?
A: The Vd was 3.2 L/kg.

Q: What about the IC50 [24] of the same compound?
A: Its IC50 is 55 nM.

Q: What about the clearance [25] of the same compound?
A: Its clearance is 23.7 mL/min/kg.

Q: And the IC50 [26]?
A: Its IC50 is 23 nM.

Q: And the Vd [27]?
A: The Vd was 1.8 L/kg.

Q: And the Activity [28]?
A: Its Activity is 70.86%.
